Results reported in ChEMBL document CHEMBL2331336, “Discovery and structure-activity relationship of 1,3-cyclohexyl amide derivatives as novel mGluR5 negative allosteric modulators” (Bioorg Med Chem Lett, 2013).
pEC50, pIC50, pKi: −log10 of the molar value. Converted amounts (≈) assume the structure as drawn. The source made the active and inactive calls. The rule behind the calls is not given here.

What was measured:
[1] = biological target: T1, Metabotropic glutamate receptor 5 (Homo sapiens, UniProt P41594); assay: Antagonist activity at human mGluR5 expressed in HEK293 cells assessed as inhibition of Ca2+ mobilization by FLIPR assay; type: functional, cell-based
T1 sequence (P41594 whole entry): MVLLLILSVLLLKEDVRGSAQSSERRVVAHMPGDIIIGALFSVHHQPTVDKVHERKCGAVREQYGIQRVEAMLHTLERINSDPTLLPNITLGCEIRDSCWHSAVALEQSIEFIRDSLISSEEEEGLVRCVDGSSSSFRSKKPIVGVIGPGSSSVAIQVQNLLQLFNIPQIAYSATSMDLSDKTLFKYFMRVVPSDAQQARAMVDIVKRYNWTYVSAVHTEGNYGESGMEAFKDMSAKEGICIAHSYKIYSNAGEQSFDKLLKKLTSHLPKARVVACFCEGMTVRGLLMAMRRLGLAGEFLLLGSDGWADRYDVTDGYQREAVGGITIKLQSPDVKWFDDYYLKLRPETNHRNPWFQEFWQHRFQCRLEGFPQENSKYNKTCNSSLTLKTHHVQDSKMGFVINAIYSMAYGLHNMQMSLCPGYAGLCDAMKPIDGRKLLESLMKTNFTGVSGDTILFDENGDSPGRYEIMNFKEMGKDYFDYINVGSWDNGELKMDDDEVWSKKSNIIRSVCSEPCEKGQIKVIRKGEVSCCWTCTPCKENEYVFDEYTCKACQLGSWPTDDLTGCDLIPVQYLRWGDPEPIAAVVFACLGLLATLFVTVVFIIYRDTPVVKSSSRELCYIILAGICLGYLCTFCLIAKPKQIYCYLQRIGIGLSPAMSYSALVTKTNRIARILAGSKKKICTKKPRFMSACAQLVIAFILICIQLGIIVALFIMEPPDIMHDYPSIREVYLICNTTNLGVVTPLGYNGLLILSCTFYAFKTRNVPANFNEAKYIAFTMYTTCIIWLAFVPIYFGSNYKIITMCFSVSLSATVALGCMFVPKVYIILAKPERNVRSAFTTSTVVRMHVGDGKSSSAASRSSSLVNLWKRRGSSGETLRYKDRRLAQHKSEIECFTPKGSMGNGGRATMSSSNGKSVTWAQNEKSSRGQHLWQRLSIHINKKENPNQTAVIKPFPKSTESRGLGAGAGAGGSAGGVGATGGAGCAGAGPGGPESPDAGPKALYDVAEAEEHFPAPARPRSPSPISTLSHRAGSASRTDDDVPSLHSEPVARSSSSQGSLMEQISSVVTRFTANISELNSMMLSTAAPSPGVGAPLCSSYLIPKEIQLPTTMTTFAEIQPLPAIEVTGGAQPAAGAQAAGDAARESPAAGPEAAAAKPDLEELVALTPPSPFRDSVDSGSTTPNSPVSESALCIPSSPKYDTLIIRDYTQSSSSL

[2] = biological target: T1, Metabotropic glutamate receptor 5; assay: Displacement of [3H]-ABP688 from human mGluR5 expressed in HEK293 cells after 60 mins by scintillation counting; type: cell-based
[3] = Plasma protein binding in human; type: ADME, cell-free; conditions: read-out: PPB (converted)
[4] = Partition co-efficient, log D at pH 7.4 of the compound by shake flask method; type: physicochemical; conditions: buffer
[5] = biological target: T2, Metabotropic glutamate receptor 1 (Rattus norvegicus, UniProt P23385); assay: Antagonist activity at rat mGluR1 expressed in HEK293 cells assessed as inhibition of Ca2+ mobilization by FLIPR assay; type: functional, cell-based
T2 sequence (P23385 whole entry): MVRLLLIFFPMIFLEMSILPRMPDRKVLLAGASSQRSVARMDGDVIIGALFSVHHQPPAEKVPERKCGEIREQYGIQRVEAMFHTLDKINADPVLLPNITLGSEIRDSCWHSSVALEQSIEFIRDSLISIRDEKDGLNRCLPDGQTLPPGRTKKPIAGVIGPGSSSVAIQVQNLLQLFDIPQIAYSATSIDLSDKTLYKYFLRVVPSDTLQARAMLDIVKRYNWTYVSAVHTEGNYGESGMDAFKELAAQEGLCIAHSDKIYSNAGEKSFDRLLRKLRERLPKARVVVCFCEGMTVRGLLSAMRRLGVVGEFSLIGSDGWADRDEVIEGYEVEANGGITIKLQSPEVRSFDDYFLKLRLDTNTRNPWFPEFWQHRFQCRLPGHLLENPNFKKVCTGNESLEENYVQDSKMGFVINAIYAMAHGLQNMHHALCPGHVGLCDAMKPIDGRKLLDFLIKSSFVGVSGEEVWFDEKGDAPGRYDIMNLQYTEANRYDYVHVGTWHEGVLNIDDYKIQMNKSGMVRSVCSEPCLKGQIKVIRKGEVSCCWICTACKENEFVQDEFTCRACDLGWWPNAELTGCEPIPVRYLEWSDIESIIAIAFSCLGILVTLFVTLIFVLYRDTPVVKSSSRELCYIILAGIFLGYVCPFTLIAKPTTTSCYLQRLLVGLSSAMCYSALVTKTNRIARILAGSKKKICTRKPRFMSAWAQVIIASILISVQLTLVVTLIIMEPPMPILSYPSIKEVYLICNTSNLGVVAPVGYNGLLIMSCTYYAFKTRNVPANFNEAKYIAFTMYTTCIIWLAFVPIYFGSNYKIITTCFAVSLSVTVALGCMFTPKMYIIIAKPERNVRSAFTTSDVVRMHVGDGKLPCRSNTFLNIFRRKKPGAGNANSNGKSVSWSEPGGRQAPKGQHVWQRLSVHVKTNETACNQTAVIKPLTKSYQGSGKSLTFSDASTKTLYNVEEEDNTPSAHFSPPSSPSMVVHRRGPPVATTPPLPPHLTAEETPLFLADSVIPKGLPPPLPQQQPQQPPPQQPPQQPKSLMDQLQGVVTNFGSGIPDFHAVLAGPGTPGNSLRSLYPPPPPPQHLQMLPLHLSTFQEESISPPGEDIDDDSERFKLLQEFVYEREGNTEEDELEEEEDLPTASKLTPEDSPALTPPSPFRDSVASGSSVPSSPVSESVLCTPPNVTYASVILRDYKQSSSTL
Procedure, shortened: (§1)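 Rat mGluR1 stably in HEK293 cells (1.5% calf serum medium), seeded 24 h earlier, Fluo-4 loaded 1 h at 37 °C in HBSS/HEPES pH 7.4 with probenecid. Curves fitted with Hill equation.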

[6] = biological target: T2, Metabotropic glutamate receptor 1; assay: Agonist activity at rat mGluR1 expressed in HEK293 cells assessed as Ca2+ mobilization by FLIPR assay; type: functional, cell-based; procedure, shortened: as §1
Liver microsomes [7] = assay: Intrinsic clearance in rat liver microsomes; type: ADME, Microsome
[8] = Kinetic solubility of the compound in potassium phosphate buffer after 4 hrs; type: physicochemical; conditions: read-out: Kinetic_solubility
Procedure, shortened: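 Kinetic solubility: compound from 10 mM DMSO stock diluted into 25 mM potassium phosphate buffer and shaken 4 h. Supernatant analyzed by UPLC with PDA detection at 254 nm.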

Liver microsomes [9] = assay: Intrinsic clearance in human liver microsomes; type: ADME, Microsome; set-up: unit not given here
Liver = assay: Intrinsic clearance in mouse liver microsomes; type: ADME, Microsome
[10] = Fraction unbound in mouse brain; type: ADME, tissue-based
Plasma = assay: Fraction unbound in mouse plasma; type: ADME, cell-free
[11] = Ratio of drug uptake in brain to plasma of CD-1 mouse at 10 mg/kg, po at 1 hr; type: ADME, organism-based; set-up: dose 10 mg/kg, route oral; conditions: read-out: BPR
[12] = Drug uptake in CD-1 mouse brain at 10 mg/kg, po at 1 hr; type: ADME, organism-based; set-up: dose 10 mg/kg, route oral; conditions: read-out: Drug uptake
[13] = Plasma concentration in CD-1 mouse at 10 mg/kg, po at 1 hr; type: ADME, organism-based; set-up: dose 10 mg/kg, route oral
[14] = Drug uptake in CD-1 mouse brain at 10 mg/kg, sc at 1 hr; type: ADME, organism-based; set-up: dose 10 mg/kg, route subcutaneous; conditions: read-out: Drug uptake
Procedure, shortened: (§2)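 CD-1 mice (n = 2), 10 mg/kg SC in 20% hydroxypropyl-β-cyclodextrin in water. Brain and plasma sampled at 1 h; averages reported. Quantification limits were 2 ng/g for brain and 2 ng/mL for plasma. Kupp is the ratio of unbound brain to unbound plasma concentration.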

[15] = Ratio of fraction unbound in brain to plasma of CD-1 mouse brain at 10 mg/kg, sc at 1 hr; type: ADME, organism-based; set-up: dose 10 mg/kg, route subcutaneous; conditions: in vivo; procedure, shortened: as §2
[16] = Plasma concentration in CD-1 mouse at 10 mg/kg, sc at 1 hr; type: ADME, organism-based; set-up: dose 10 mg/kg, route subcutaneous; procedure, shortened: as §2
[17] = Ratio of drug uptake in brain to plasma of CD-1 mouse at 10 mg/kg, sc at 1 hr; type: ADME, organism-based; set-up: dose 10 mg/kg, route subcutaneous; conditions: read-out: BPR; procedure, shortened: as §2
Mus musculus = assay: Anxiolytic-like activity in mouse at 30 mg/kg, sc measured after 1 hr by marble burying test; type: functional, organism-based; set-up: dose 30 mg/kg
Procedure, shortened: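 Male CD-1 mice, n = 12 per group, given 3, 10 or 30 mg/kg sc in 20% HPβCD (5 mL/kg); buspirone 10 mg/kg sc in water as positive control. Mice were placed singly in cages for a 30 min session, and marbles buried out of 20 were counted. One-way ANOVA with Dunnett's test.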

Cc1cccc(C(=O)N[C@H]2CCC[C@H](NC(=O)c3ccccn3)C2)c1 (relative stereo)
pIC50 [1]: 6.00

N#Cc1cccc(C(=O)N[C@@H]2CCC[C@H](NC(=O)c3ccccn3)C2)c1 (relative stereo)
pIC50 [1]: < 5.00

COc1cccc(C(=O)N[C@H]2CCC[C@H](NC(=O)c3cccc(Cl)c3)C2)c1 (relative stereo)
pIC50 [1]: 6.10

O=C(N[C@H]1CCC[C@H](NC(=O)c2ncccn2)C1)c1cccc(Cl)c1 (relative stereo)
pIC50 [1]: 6.37
pKi [2]: 5.42

N#Cc1cccc(C(=O)N[C@@H]2CCC[C@@H](C(=O)Nc3ccccn3)C2)c1
pIC50 [1]: < 5.00

O=C(N[C@H]1CCC[C@H](NC(=O)c2ccccn2)C1)c1cccc(Cl)c1
pIC50 [1]: < 5.00

COc1ccc(C(=O)N[C@H]2CCC[C@H](NC(=O)c3cccc(Cl)c3)C2)cc1 (relative stereo)
pIC50 [1]: 6.58
pKi [2]: 6.17

CN(C(=O)c1cccc(Cl)c1)C1CCCC(NC(=O)c2cccc(Cl)c2)C1 (configuration not stated)
pIC50 [1]: < 5.00

Cc1cccnc1C(=O)N[C@H]1CCC[C@H](NC(=O)c2cccc(Cl)c2)C1 (relative stereo)
pIC50 [1]: 5.11

O=C(N[C@H]1CCC[C@H](NC(=O)c2cccc(F)c2)C1)c1cccc(F)c1
pIC50 [1]: 6.23

O=C(N[C@H]1CCC[C@H](NC(=O)C2CCCCC2)C1)c1cccc(Cl)c1 (relative stereo)
pIC50 [1]: 6.07

O=C(N[C@@H]1CCC[C@H](NC(=O)c2ccccn2)C1)c1cccc(Cl)c1 (relative stereo)
pIC50 [1]: 5.82

O=C(N[C@H]1CCC[C@H](NC(=O)c2cnccn2)C1)c1cccc(Cl)c1 (relative stereo)
pIC50 [1]: 5.86

O=C(N[C@@H]1CCC[C@@H](C(=O)Nc2ccccn2)C1)c1cccc(Cl)c1
pIC50 [1]: 5.30

O=C(NC1CCCC(NC(=O)c2ccccn2)C1)c1cccc(Cl)c1 (racemic)
pIC50 [1]: 6.50

COc1cccc(C(=O)NC2CCCC(NC(=O)c3ccccn3)C2)c1 (mixture of isomers)
pIC50 [1]: < 5.00

N#Cc1cccc(C(=O)N[C@H]2CCC[C@H](NC(=O)c3ccccn3)C2)c1
pIC50 [1]: < 5.00

O=C(N[C@@H]1CCC[C@@]2(CN=C(c3cccc(Cl)c3)O2)C1)c1ccccn1
pIC50 [1]: 5.54

O=C(NC1CCCC(NC(=O)c2cccc(Cl)c2)C1)c1cccc(F)c1 (racemic)
pIC50 [1]: 7.07
pKi [2]: 6.49

O=C(N[C@H]1CCC[C@H](NC(=O)c2cccc(Cl)c2)C1)c1ccncc1 (relative stereo)
pIC50 [1]: 6.52
pKi [2]: 6.35

O=C(NC1CCCC2(CN=C(c3cccc(Cl)c3)O2)C1)c1ccncc1 (mixture of isomers)
pIC50 [1]: < 5.00

O=C(N[C@H]1CCC[C@H](NC(=O)c2cccc(Cl)c2)C1)c1cccnc1 (relative stereo)
pIC50 [1]: 6.21

N#Cc1cccc(C(=O)NC2CCCC(NC(=O)c3ccccn3)C2)c1 (racemic)
pIC50 [1]: 6.27
pKi [2]: 5.81

O=C(N[C@@H]1CCC[C@@H](NC(=O)c2cccc(Cl)c2)C1)c1cccc(F)c1
fraction unbound [3]: 0.039
logD [4]: > 5
pIC50 [5]: 5.68
pIC50 [1]: 7.23
pKi [2]: 6.68
pEC50 [6]: < 5.00
Intrinsic clearance (Liver microsomes [7]): 9.4 mL/min
solubility kinetic at 4 h [8]: 5.4 µM (≈ 2.02 µg/mL)
Intrinsic clearance (Liver microsomes [9]): 0.8

N#Cc1cccnc1C(=O)NC1CCCC(NC(=O)c2cccc(Cl)c2)C1 (mixture of isomers)
pIC50 [1]: 6.17
pKi [2]: 5.90

O=C(N[C@H]1CCC[C@H](NC(=O)c2cccc(Cl)c2)C1)c1cccc(F)c1
pIC50 [1]: 5.02

Cc1cccc(C(=O)N[C@@H]2CCC[C@@]3(CN=C(c4cccc(Cl)c4)O3)C2)n1
pIC50 [1]: 5.28

CN(C)c1ccc(C(=O)N[C@H]2CCC[C@H](NC(=O)c3cccc(Cl)c3)C2)cc1
pIC50 [1]: 6.33

O=C(N[C@H]1CCC[C@H](NC(=O)c2ccccn2)C1)c1ccccn1
pIC50 [1]: 5.94

O=C(NC1CCCC2(CN=C(c3cccc(Cl)c3)O2)C1)c1cccnc1 (mixture of isomers)
pIC50 [1]: < 5.00

O=C(NC1CCCC(NC(=O)c2cccc(Cl)c2)C1)c1cccc(Cl)c1 (mixture of isomers)
pIC50 [1]: 6.86

O=C(N[C@H]1CCC[C@H](NC(=O)c2ccccc2F)C1)c1cccc(Cl)c1 (relative stereo)
pIC50 [1]: 6.76
pKi [2]: 6.12

O=C(N[C@H]1CCC[C@H](NC(=O)c2cccc(Cl)c2)C1)c1ccccc1 (relative stereo)
pIC50 [1]: 6.64
pKi [2]: 6.17

CN(C(=O)c1cccc(Cl)c1)C1CCCC(N(C)C(=O)c2cccc(Cl)c2)C1 (configuration not stated)
pIC50 [1]: < 5.00

Cc1cccc(C(=O)N[C@H]2CCC[C@H](NC(=O)c3cccc(Cl)c3)C2)n1 (racemic)
pIC50 [1]: 6.54
pKi [2]: 6.24

O=C(N[C@H]1CCC[C@H](NC(=O)c2cccc(Cl)c2)C1)c1ccc(F)cc1 (relative stereo)
pIC50 [1]: 6.71
pKi [2]: 6.31

O=C(N[C@H]1CCC[C@H](C(=O)Nc2cccc(Cl)c2)C1)c1ccccn1
pIC50 [1]: 6.33

CN(C)c1cccc(C(=O)N[C@H]2CCC[C@H](NC(=O)c3cccc(Cl)c3)C2)c1 (relative stereo)
pIC50 [1]: < 5.00

Cc1cccc(C(=O)N[C@@H]2CCC[C@@]3(CN=C(c4cccc(Cl)c4)O3)C2)n1 (relative stereo)
pIC50 [1]: 7.14

Cc1ccnc(C(=O)N[C@H]2CCC[C@H](NC(=O)c3cccc(Cl)c3)C2)c1 (relative stereo)
pIC50 [1]: 5.47

O=C(Cc1ccccn1)N[C@H]1CCC[C@H](NC(=O)c2cccc(Cl)c2)C1 (relative stereo)
pIC50 [1]: < 5.00

N#Cc1cccc(C(=O)N[C@@H]2CCC[C@@H](NC(=O)c3ccccn3)C2)c1
fraction unbound [3]: 0.157
Intrinsic clearance (Liver): 1.8 mL/min
pIC50 [5]: < 5.00
pIC50 [1]: 6.64
pKi [2]: 5.89
pEC50 [6]: < 5.00
Intrinsic clearance (Liver microsomes [7]): 8.3 mL/min
solubility kinetic at 4 h [8]: 240 µM (≈ 83.6 µg/mL)
Intrinsic clearance (Liver microsomes [9]): 0.5

Cc1cccc(C(=O)N[C@H]2CCC[C@@]3(CN=C(c4cccc(Cl)c4)O3)C2)n1 (relative stereo)
pIC50 [1]: 5.82

O=C(NC1CCCC2(CN=C(c3cccc(Cl)c3)O2)C1)c1ccccn1 (mixture of isomers)
pIC50 [1]: 6.19
pKi [2]: 7.52

Cc1cccc(C(=O)N[C@H]2CCC[C@]3(CN=C(c4cccc(Cl)c4)O3)C2)n1
Intrinsic clearance (Liver): 12.5 mL/min
fraction unbound [10]: 0.003
Cp(f) (Plasma): 0.2%
Kp at 1 h [11]: 0.5
pIC50 [5]: < 5.00
concentration at 1 h [12]: 0.009 µM
concentration at 1 h [13]: 0.017 µM
concentration at 1 h [14]: 0.91 µM
pIC50 [1]: 7.64
Ratio [15]: 1.1
concentration at 1 h [16]: 1.18 µM
Kp at 1 h [17]: 0.8
Activity (Mus musculus): Active
pEC50 [6]: < 5.00
Intrinsic clearance (Liver microsomes [7]): 48 mL/min
Intrinsic clearance (Liver microsomes [9]): 13
